In ChEMBL document CHEMBL3297702, “Improving photodynamic inactivation of bacteria in dentistry: highly effective and fast killing of oral key pathogens with novel tooth-colored type-II photosensitizers” (J Med Chem, 2014):
Active and inactive are the calls of the source. The rule behind the calls is not given here.

How the values were obtained:
Streptococcus mutans [1] = test: Photodynamic inactivation of Streptococcus mutans ATCC 25175 assessed as reduction of log10 CFU at 10 uM incubated prior to irradiation with 150 j/cm'2 for 120 secs measured after 48 hrs by agar plating method (reference value: <1 no unit); assay type: functional
Actinomyces naeslundii [2] = test: Photodynamic inactivation of Actinomyces naeslundii T14V assessed as reduction of log10 CFU at 100 uM incubated prior to irradiation with 150 j/cm'2 for 120 secs measured after 48 hrs by agar plating method (reference value: <1 no unit); assay type: functional
Method in brief: (§1)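 A. naeslundii T14V grown overnight at 37 °C, shaken, aerobically in BHI broth. Harvested at stationary phase, resuspended in PBS to 10^7–10^8 bacteria/mL (OD600). Mixed 1:1 with PS (final 0–250 µM) or water, 10 s incubation, then blue photopolymerizer light (1260 ± 50 mW/cm2) or dark. Tenfold dilutions plated on blood agar, aerobic 37 °C 48 h, CFU counted; medians of three independent experiments in triplicate.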

Streptococcus mutans [3] = test: Photodynamic inactivation of Streptococcus mutans ATCC 25175 assessed as reduction of log10 CFU at 5 uM incubated prior to irradiation with 25 j/cm'2 for 20 secs measured after 48 hrs by agar plating method (reference value: <1 no unit); assay type: functional
[4] = test system: Aggregatibacter actinomycetemcomitans; test: Photodynamic inactivation of Aggregatibacter actinomycetemcomitans ATCC 43718 assessed as reduction of log10 CFU at 1 uM incubated prior to irradiation with 50 j/cm'2 for 40 secs measured after 48 hrs by agar plating method (reference value: <1 no unit); assay type: functional, Y4
Method in brief: (§2)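 A. actinomycetemcomitans ATCC 43718 cultured overnight in BHI broth under anaerobic conditions, 37 °C with shaking. Stationary-phase cells were spun down, taken up in PBS to 10^7–10^8/mL, and combined 1:1 with PS (final 0–250 µM) or water. After 10 s they were irradiated at 1260 ± 50 mW/cm2 or kept dark. Serial dilutions went onto BHI agar, incubated anaerobically at 37 °C for 48 h, and CFU were scored. Results are medians from 3 experiments × triplicate versus untreated controls.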

Streptococcus mutans [5] = test: Photodynamic inactivation of Streptococcus mutans ATCC 25175 assessed as reduction of log10 CFU at 10 uM incubated prior to irradiation with 50 j/cm'2 for 40 secs measured after 48 hrs by agar plating method (reference value: <1 no unit); assay type: functional
Streptococcus mutans [6] = test: Photodynamic inactivation of Streptococcus mutans ATCC 25175 assessed as reduction of log10 CFU at 5 uM incubated prior to irradiation with 50 j/cm'2 for 40 secs measured after 48 hrs by agar plating method (reference value: <1 no unit); assay type: functional
Actinomyces naeslundii [7] = test: Photodynamic inactivation of Actinomyces naeslundii T14V assessed as reduction of log10 CFU at 1 uM incubated prior to irradiation with 50 j/cm'2 for 40 secs measured after 48 hrs by agar plating method (reference value: <1 no unit); assay type: functional; method in brief: as §1
[8] = test system: Aggregatibacter actinomycetemcomitans; test: Photodynamic inactivation of Aggregatibacter actinomycetemcomitans ATCC 43718 assessed as reduction of log10 CFU at 5 uM incubated prior to irradiation with 50 j/cm'2 for 40 secs measured after 48 hrs by agar plating method (reference value: <1 no unit); assay type: functional, Y4; method in brief: as §2
Streptococcus mutans [9] = test: Photodynamic inactivation of Streptococcus mutans ATCC 25175 assessed as reduction of log10 CFU at 5 uM incubated prior to irradiation with 150 j/cm'2 for 120 secs measured after 48 hrs by agar plating method (reference value: <1 no unit); assay type: functional
Streptococcus mutans [10] = test: Photodynamic inactivation of Streptococcus mutans ATCC 25175 assessed as reduction of log10 CFU at 10 uM incubated prior to irradiation with 25 j/cm'2 for 20 secs measured after 48 hrs by agar plating method (reference value: <1 no unit); assay type: functional
[11] = test system: Aggregatibacter actinomycetemcomitans; test: Photodynamic inactivation of Aggregatibacter actinomycetemcomitans ATCC 43718 assessed as reduction of log10 CFU at 1 uM incubated prior to irradiation with 150 j/cm'2 for 120 secs measured after 48 hrs by agar plating method relative to control; assay type: functional, Y4; method in brief: as §2
[12] = test system: Aggregatibacter actinomycetemcomitans; test: Photodynamic inactivation of Aggregatibacter actinomycetemcomitans ATCC 43718 assessed as reduction of log10 CFU at 10 uM incubated prior to irradiation with 25 j/cm'2 for 20 secs measured after 48 hrs by agar plating method relative to control; assay type: functional, Y4; method in brief: as §2
Enterococcus faecalis [13] = test: Photodynamic inactivation of Enterococcus faecalis ATCC 29212 assessed as reduction of log10 CFU at 1 to 250 uM preincubated for 10 secs followed by irradiation with 50 j/cm'2 for 40 secs measured after 24 hrs by agar plating method; assay type: functional, organism-based
Method in brief: (§3)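 E. faecalis ATCC 29212, aerobic overnight BHI culture at 37 °C, was harvested at stationary phase and suspended in PBS at 10^7–10^8 bacteria/mL. It was mixed 1:1 with PS to 0–250 µM final, held 10 s, then illuminated (1260 ± 50 mW/cm2) or kept dark. Dilutions were plated on Mueller-Hinton agar, aerobic 37 °C 24 h, CFU counted. Medians of three independent triplicate experiments, referred to untreated controls.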

Actinomyces naeslundii [14] = test: Photodynamic inactivation of Actinomyces naeslundii T14V assessed as reduction of log10 CFU at 1 to 250 uM preincubated for 10 secs followed by irradiation with 25 j/cm'2 for 20 secs measured after 48 hrs by agar plating method; assay type: functional, organism-based; method in brief: as §1
Streptococcus mutans [15] = test: Photodynamic inactivation of Streptococcus mutans ATCC 25175 assessed as reduction of log10 CFU at 1 to 250 uM preincubated for 10 secs followed by irradiation with 50 j/cm'2 for 40 secs measured after 48 hrs by agar plating method; assay type: functional
Enterococcus faecalis [16] = test: Photodynamic inactivation of Enterococcus faecalis ATCC 29212 assessed as reduction of log10 CFU at 1 to 250 uM preincubated for 10 secs followed by irradiation with 25 j/cm'2 for 20 secs measured after 24 hrs by agar plating method; assay type: functional, organism-based; method in brief: as §3
[17] = test system: Aggregatibacter actinomycetemcomitans; test: Photodynamic inactivation of Aggregatibacter actinomycetemcomitans ATCC 43718 assessed as reduction of log10 CFU at 1 to 250 uM incubated prior to irradiation with 150 j/cm'2 for 120 secs measured after 48 hrs by agar plating method; assay type: functional; details: Y4; method in brief: as §2
[18] = test system: Aggregatibacter actinomycetemcomitans; test: Photodynamic inactivation of Aggregatibacter actinomycetemcomitans ATCC 43718 assessed as reduction of log10 CFU at 1 to 250 uM incubated prior to irradiation with 50 j/cm'2 for 40 secs measured after 48 hrs by agar plating method; assay type: functional; details: Y4; method in brief: as §2
Actinomyces naeslundii [19] = test: Photodynamic inactivation of Actinomyces naeslundii T14V assessed as reduction of log10 CFU at 1 to 250 uM preincubated for 10 secs followed by irradiation with 50 j/cm'2 for 40 secs measured after 48 hrs by agar plating method; assay type: functional, organism-based; method in brief: as §1

**Q.** C[N+](C)(CCO)CC1=Cc2cccc3cccc(c23)C1=O.[Cl-] was tested. Which log10cfu (Streptococcus mutans [1]) did it give?
**A.** The log10cfu was >6.

**Q.** And the log10cfu (Actinomyces naeslundii [2])?
**A.** Its log10cfu is > 5.

**Q.** And the log10cfu (Streptococcus mutans [3])?
**A.** The log10cfu was <1.

**Q.** What about the log10cfu [4] of the same molecule?
**A.** Its log10cfu is <3.

**Q.** And the log10cfu (Streptococcus mutans [5])?
**A.** Its log10cfu is <3.

**Q.** And the log10cfu (Streptococcus mutans [6])?
**A.** The log10cfu was <1.

**Q.** What about the log10cfu (Actinomyces naeslundii [7]) of the same molecule?
**A.** The log10cfu was <1.

**Q.** And the log10cfu [8]?
**A.** The log10cfu was <3.

**Q.** What about the log10cfu (Streptococcus mutans [9]) of the same molecule?
**A.** The log10cfu was <3.

**Q.** What about the log10cfu (Streptococcus mutans [10]) of the same molecule?
**A.** Its log10cfu is <1.

**Q.** What about the log10cfu [11] of the same molecule?
**A.** Its log10cfu is >6.

**Q.** And the log10cfu [12]?
**A.** Its log10cfu is <3.

**Q.** What does the source list for C[N+](C)(C)CC1=Cc2cccc3cccc(c23)C1=O.[Cl-]?
**A.** Activity (Enterococcus faecalis [13]): Active; Activity (Actinomyces naeslundii [14]): Active; Activity (Streptococcus mutans [15]): Active; Activity (Enterococcus faecalis [16]): Active; Activity [17]: Active; Activity [18]: Active; Activity (Actinomyces naeslundii [19]): Active

**Q.** What does the source list for O=C1C(C[n+]2ccccc2)=Cc2cccc3cccc1c23.[Cl-]?
**A.** log10cfu (Streptococcus mutans [1]): >6; log10cfu (Actinomyces naeslundii [2]): > 5; Activity (Enterococcus faecalis [13]): Active; log10cfu (Streptococcus mutans [3]): <3; log10cfu [4]: <3; log10cfu (Streptococcus mutans [5]): >6; Activity (Actinomyces naeslundii [14]): Active; log10cfu (Streptococcus mutans [6]): <3; log10cfu (Actinomyces naeslundii [7]): <1; Activity (Streptococcus mutans [15]): Active; log10cfu [8]: >6; log10cfu (Streptococcus mutans [9]): >6; log10cfu (Streptococcus mutans [10]): <3; Activity (Enterococcus faecalis [16]): Active; log10cfu [11]: >6; Activity [17]: Active; Activity [18]: Active; Activity (Actinomyces naeslundii [19]): Active; log10cfu [12]: >6
